A selection: hits, their analogues and other compounds. The true share with any hit is near 2%.
CDK5 p35 inh – CDK5/p35 (human) kinase inhibition. Q00535+Q15078. Recombinant CDK5/p35, ADP-Glo luminescence, 60 min. inhibition, % at 10 µM. hit rate 0.01% among 330,000;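 active means highest replicate inhibition of at least 50% and at least 75% of replicates reaching 50%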
SR-BI DiI inh – inhibitors of mouse SR-BI mediated HDL lipid uptake; Q61009; ldlA[mSR-BI] CHO cells, DiI-HDL uptake fluorescence, 3 h; inhibition, % at 12.5 µM; hit rate 0.96% among 320,000;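 active means mean replicate inhibition of at least 70% and a set share of replicates each scoring 70 or more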
Target sequence (Q61009 whole entry, looked up): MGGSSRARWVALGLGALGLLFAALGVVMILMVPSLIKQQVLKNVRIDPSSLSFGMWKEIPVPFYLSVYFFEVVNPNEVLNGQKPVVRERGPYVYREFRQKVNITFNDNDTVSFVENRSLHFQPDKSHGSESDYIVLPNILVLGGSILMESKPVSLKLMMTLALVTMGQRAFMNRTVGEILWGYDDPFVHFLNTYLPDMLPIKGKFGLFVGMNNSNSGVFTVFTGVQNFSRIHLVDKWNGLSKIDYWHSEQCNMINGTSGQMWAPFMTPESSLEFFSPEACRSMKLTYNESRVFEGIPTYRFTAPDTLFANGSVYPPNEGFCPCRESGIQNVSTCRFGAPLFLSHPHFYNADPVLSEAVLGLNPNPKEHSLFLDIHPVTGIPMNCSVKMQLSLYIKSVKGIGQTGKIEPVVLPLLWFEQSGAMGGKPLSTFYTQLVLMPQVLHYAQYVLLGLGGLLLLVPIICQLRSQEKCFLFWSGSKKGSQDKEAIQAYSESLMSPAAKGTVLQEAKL
dFosB act-1 – activators of mouse delta FosB homodimer | purified delta FosB, TAMRA-CDK5 oligo fluorescence polarization; percent of positive-control signal above neutral wells | activation, % at 25 µM | hit rate 0.99% among 340,000;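 active means mean activation above about 17%, with every replicate also reaching it, limit read from the data, passing the limit was not always enough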
SR-BI DiI-HDL act – activators of SR-BI mediated HDL lipid uptake | activation, % at 12.5 µM | hit rate 0.096% among 320,000 | AID 504775 | CHO ldlA[mSR-BI] cells, DiI-HDL uptake fluorescence, 3 h; 100 = double the neutral-control signal;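 active means mean replicate activation of at least 60% and every replicate at or above 60%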
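Test system: SR-BI-overexpressing, LDLR-lacking CHO cells; Also added: labelled HDL, 10 µg/mL; Measured by: bottom-read cell fluorescence after medium removal, ex 550/em 595 nm; Timing: 3 h uptake period with compound, 37 °C; Buffer or medium: F12, 0.5% BSA, 25 mM HEPES; Doses: single compound concentration, delivered by pin transfer.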
dFosB act-2 – activators of mouse delta FosB homodimer DNA binding. shares compounds with dFosB act-1. AID 588690. purified delta FosB, TAMRA-CDK5 oligo fluorescence polarization; normalised: neutral wells 0, positive control 100. 2,400 tested, under 10 active. activation, % at 24.9 µM;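 active means highest replicate activation at or above 34% and every replicate reaching that threshold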;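 further: higher polarization means more probe DNA bound by delta FosB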
Numbers stand for hits; – = inactive; · = no result shown.

SMILES | CDK5 p35 inh | SR-BI DiI inh | dFosB act-1 | SR-BI DiI-HDL act | dFosB act-2
Cc1ccc(CNC(=O)CCNC(=O)c2ccc([N+](=O)[O-])cc2)cc1 | – | – | – | – | ·
CN(C)S(=O)(=O)c1ccc2oc(SCC(N)=O)nc2c1 | – | – | – | – | ·
COc1ccccc1-c1oc2ccccc2c1C#CC1(N)CCCCC1 | – | – | 24.1 | – | –
O=C(COc1ccccc1Cl)N1CCNC1=O | – | – | – | – | ·
CC(C)C[C@@H](CN1CCCC1CN1C(=S)NC[C@@H]1Cc1ccc(O)cc1)N1C[C@H](Cc2ccc(O)cc2)N(CC2CCCCC2)C1=S (stereo partly drawn) | – | – | 37 | 76 | –
C#CCn1c(=NC(=O)c2sc3ccccc3c2Cl)sc2cc(S(N)(=O)=O)ccc21 | – | – | 77 | – | –
O=C(O)c1ccc(Cl)c(S(=O)(=O)Nc2ccc(OCc3ccccc3)cc2)c1 | – | · | – | · | ·
O=[N+]([O-])c1ccc(Nc2nc(N/N=C/c3cccc(F)c3)nc(N3CCCC3)n2)cc1 | – | – | 120.1 | – | –
O=C(CSc1nnc(NC(=O)C2CC2)s1)NCc1ccccc1 | – | – | – | – | ·
O=C(/C=C/c1ccc(F)cc1)NC(=S)NNC(=O)c1cnccn1 | – | – | – | – | ·
Nc1nonc1-n1nnc(C(=O)N/N=C/c2ccc(F)cc2)c1-c1cccs1 | – | – | 55 | – | –
CC(C)C[C@H]1CNC(=S)N1CC1CCCN1C[C@H](CC(C)C)N1C[C@H](Cc2ccc(O)cc2)N(CC2CCCCCC2)C1=S (stereo partly drawn) | – | – | 23 | – | –
NC(=O)c1ccc(NC(=O)COC(=O)/C=C/c2ccc3c(c2)OCO3)cc1 | – | · | 24 | · | –
COc1ccc(NS(=O)(=O)c2cccc(C(=O)OCC(=O)Nc3cc(C)on3)c2)cc1 | – | – | 20 | – | –
Cc1ccc(NC(=O)C=NOCC(=O)Nc2cc(C)cc(C)c2)cc1 | – | – | 25 | – | –
CCCCCC/C=N/Nc1nnc(Cc2ccccc2)c(=O)[nH]1 | – | – | – | – | ·
COc1ccc(-c2nc(-c3ccc(Br)o3)no2)cc1OC | – | – | – | – | ·
CN(Cc1ccccc1)C(=O)c1cccc(NC(=O)Cc2cccc(NC(=O)C3CCN(C(=O)C4CC4)CC3)c2)c1 | – | – | – | – | ·
Cc1ccc(Nc2nc(N)nc(CSc3nnc(-c4ccncc4)o3)n2)cc1 | – | – | 66 | – | –
O=C(NCc1ccco1)C1CCN(S(=O)(=O)c2ccccc2C(F)(F)F)CC1 | – | – | – | · | ·
CCCNC(=O)c1c(NC(=O)C2COc3ccccc3O2)sc2c1CCCC2 (stereo not drawn) | – | – | – | – | ·
COc1cc(/C=C/c2ccc3cccc([N+](=O)[O-])c3n2)ccc1OCC#N | – | – | – | – | ·
COc1ccc(-c2nnn(CC(=O)Nc3sc4c(c3C#N)CCCC4)n2)cc1 | – | – | 26 | – | –
O=C(COC(=O)/C=C/c1cccc(Br)c1)NCc1cccs1 | – | – | 46 | – | –
Cc1cc(Cl)ccc1NC(=O)C(=O)N/N=C/c1ccc2c(c1)OCO2 | – | – | – | – | ·
SMILES | CDK5 p35 inh | SR-BI DiI inh | dFosB act-1 | SR-BI DiI-HDL act | dFosB act-2
Cc1c(C(=O)NNC(=O)c2ccccc2O)oc2ccc(Br)cc12 | – | 129 | 37 | – | –
COC(=O)c1ccc(Nc2ncnc3c2cnn3-c2cccc(C)c2)cc1 | – | – | 45 | – | –
CN(CC(=O)Nc1ccccc1Cl)C(=O)COC(=O)c1ccc(C(F)(F)F)cc1 | – | – | – | – | ·
CC(=O)c1ccc(NS(=O)(=O)c2ccc(N/C=C/C(=O)c3ccc(F)cc3)cc2)cc1 | – | · | 43.6 | · | –
C/C(=N/NC(=O)c1ccc2c(c1)OCO2)c1ccc(NC(=O)C(F)(F)F)cc1 | – | – | 28 | – | –
COc1ccc(NC(=O)Cn2cc(C(=O)c3ccco3)c3ccccc32)cc1 | – | – | 45 | – | –
COc1ccc(-c2c(C#CC(C)(C)O)c3ccccc3n2C)cc1 | – | – | – | – | ·
CC(=O)c1cccc(NS(=O)(=O)c2ccc(N/C=C\C(=O)c3ccc(C)cc3)cc2)c1 | – | – | 22.8 | – | –
COc1ccc(OCC(=O)Nc2ccncc2)cc1 | – | – | – | – | ·
O=C(NNC(=O)c1ccccc1-c1ccccc1C(=O)O)c1ccccc1 | – | – | – | – | ·
Cc1c(C=Nc2ccc(S(=O)(=O)CCO)cc2)c(O)[nH]c(=O)c1C#N | – | – | – | – | ·
COc1ccc2cc(OCC(=O)NNC(=O)Nc3ccc(F)cc3)ccc2c1 | – | – | 21 | – | –
Cc1nc(N2CCOCC2)nc(N2CCC(C)CC2)c1[N+](=O)[O-] | – | – | – | – | ·
O=C(CCCN1C(=O)/C(=C\c2cccc(Br)c2)SC1=S)Nc1cccnc1 | – | – | – | – | ·
Cc1ccccc1C(=O)NC1CCN(CC(=O)N2CCCCC2C)CC1 (stereo not drawn) | – | · | – | · | ·
COC(=O)Nc1nc(C)c(C(=O)c2ccccc2)s1 | – | – | – | – | ·
CN(CC(=O)Nc1cccc(F)c1)C(=O)CN1C(=O)NC2(CCCC2)C1=O | – | – | – | – | ·
COC(=O)[C@@H](Cc1c[nH]c2ccccc12)NCc1ccc(B(O)O)cc1 | – | – | – | – | ·
COc1ccc(Cl)cc1N1C(=O)CC(Sc2ccccc2N)C1=O (stereo not drawn) | – | – | 38 | – | –
CCCOc1ccc(C2c3c(oc4cc(C)c(C)cc4c3=O)C(=O)N2CCCN(C)C)cc1 (stereo not drawn) | – | – | 28 | – | –
O=C(NNC(=O)c1ccc2ccccc2c1)c1cccc(Cl)c1 | – | – | – | – | ·
CCN(Cc1ccccc1)C(=O)C(=O)c1cn(CC(=O)N2CCCC2)c2ccccc12 | – | – | – | – | ·
Cc1ccc(S(=O)(=O)N2CCN(C(=O)C(Cc3ccccc3)NC(=O)c3ccccc3)CC2)cc1 (stereo not drawn) | – | – | 23 | – | –
COc1ccc(NC(=O)c2ccc(Cl)c(S(=O)(=O)NCC3CCCO3)c2)c(OC)c1 (stereo not drawn) | – | – | – | – | ·
CC1CCCCC1NC(=O)CSc1nnnn1C (stereo not drawn) | – | – | – | – | ·
SMILES | CDK5 p35 inh | SR-BI DiI inh | dFosB act-1 | SR-BI DiI-HDL act | dFosB act-2
COc1cc2ccccc2cc1C(=O)N(CCN(C)C)c1nc2c(C)cccc2s1 | – | – | 29 | – | –
O=C(Nc1cccc(-c2cc3ccccc3oc2=O)c1)c1ccc(Br)o1 | – | – | – | – | ·
FC(F)Oc1ccc(NC(=S)NCC2COc3ccccc3O2)cc1 (stereo not drawn) | – | – | – | – | ·
Cc1ccc(NC(=O)CSC2=C(C#N)C(c3ccc4c(c3)OCO4)CC(=O)N2)cc1C (stereo not drawn) | – | – | 46 | – | –
CC(C)C[C@H]1CNC(=S)N1CC1CCCN1C[C@H](Cc1ccccc1)N1C[C@H](Cc2ccc(O)cc2)N(CC2CCCCC2)C1=S (stereo partly drawn) | – | – | 59 | – | –
CCOC(=O)c1sc(NC(=O)CSc2nc(-c3ccco3)cc(C(F)(F)F)n2)c(C(=O)OCC)c1C | – | · | – | · | ·
O=C(COc1ccc(Br)cc1)Nc1ccccc1C(=O)NC1CC1 | – | – | 28.8 | – | –
CC1CCC2(CC1)NC(=O)N(CC(=O)Nc1ccc(F)cc1)C2=O (stereo not drawn) | – | – | – | – | ·

Screening data from PubChem.
